The text below walks through data of ChEMBL document CHEMBL4350958, “Rational Design of Short Peptide Variants by Using Kunitzin-RE, an Amphibian-Derived Bioactivity Peptide, for Acquired Potent Broad-Spectrum Antimicrobial and Improved Therapeutic Potential of Commensalism Coinfection of Pathogens” (J Med Chem, 2019).

Activity calls are given as the source filed them. The calls are words filed in the database; no cut-off is given here. Where a SMILES comes first, the peptide text is derived from it.

Data set [1] deals with Lipid bilayer. As to the kind of experiment: Induction of membrane disruption in PG/CL/PE large unilamellar vesicles assessed as calcein-entrapped liposome leakage at 64 uM after 15 mins by spectrofluorophotometric assay relative to control. The method, boiled down:
(§1)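 Calcein (70 mM)-loaded LUVs of PG/CL/PE (2:1:7 w/w/w, E. coli membrane mimic), made by freeze-thaw and 100-nm extrusion, free dye removed on Sephadex G-50. LUVs (100 μM) exposed to peptide (1–64 μM) for 15 min. Leakage read at ex 490/em 520 nm: liposomes alone are background, Triton X-100 is 100%. Independent triplicates.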

In data set [2] the test system is Escherichia coli. Briefly: Induction of outer membrane permeabilization in Escherichia coli ATCC 25922 at 64 uM by NPN-dye based assay relative to control. The method, boiled down:
(§2)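 Mid-log E. coli ATCC 25922 (OD600 0.2) incubated 30 min with NPN (10 μM) in 5 mM HEPES pH 7.4 with 5 mM glucose, then mixed 1:1 with peptide (1–64 μM). Fluorescence (ex 350/em 420 nm) recorded until it plateaued. Percent NPN uptake calculated relative to no peptide and to 10 μg/mL polymyxin B. Three independent experiments, triplicates.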

Data set [3] is described as follows: Hemolytic activity in human RBC at 128 uM measured after 1 hr relative to control. Format: ADME, cell-based, Erythrocyte. The following applies: human red blood cells (erythrocytes), read-out: Activity. The method, boiled down: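 Fresh human erythrocytes at ~1% (v/v) in PBS pH 7.4, mixed with equal volume of peptide (1-128 µM) for 1 h at 37 °C. After centrifugation, hemoglobin in the supernatant read at 576 nm. Untreated cells set 0% and 0.1% Triton X-100 set 100% hemolysis. At least three independent experiments, each in triplicate.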

Data set [4] concerns Escherichia coli. Briefly: Induction of cytoplasmic membrane depolarization in Escherichia coli ATCC 25922 assessed as fluorescence intensity at 2 uM up to 3000 secs by DiSC3-5 dye-based fluorescence spectrophotometric method. The essentials: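 Mid-log E. coli ATCC 25922 (OD600 0.05) loaded with 0.4 μM DiSC3-5 and 100 mM K+ in 5 mM HEPES pH 7.4 with 20 mM glucose until fluorescence stabilized. Peptide added in a 1-cm cuvette and fluorescence (ex 622, em 670 nm) recorded 0–3000 s. Triplicate, three biological replicates.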

In data set [5] the test system is Pseudomonas aeruginosa. As to the kind of experiment: Antibacterial activity against Pseudomonas aeruginosa ATCC 27853 assessed as ratio of MBC after and before 30 serial passages at sub-MBC. Format: functional. The method, boiled down: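 P. aeruginosa ATCC 27853 passaged every 24 h by 100-fold dilution in MHB containing sub-MBC drug, for 30 passages. MBC was tested on the cells from each passage. Control cells were passaged in drug-free MHB. Run independently in triplicate with three biological replicates.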

In data set [6] the test system is Staphylococcus aureus. As to the kind of experiment: Bactericidal activity against Staphylococcus aureus ATCC 29213 assessed as reduction in bacterial growth at MBC by time-kill assay. Format: functional, organism-based. The method, boiled down: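 Time-kill assay. E. coli ATCC 25922, S. aureus ATCC 29213 or C. albicans cgmcc 2.2086 at a final 0.5-1×10^5 CFU mL-1 treated at 1×MBC/MFC. Aliquots collected at different times to calculate survival, with an untreated control. Mean of three independent experiments, each with three technical replicates.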

The test system of data set [7] is Salmonella enterica subsp. enterica serovar Pullorum. Briefly: Antibacterial activity against Salmonella pullorum ATCC 7913 measured after 24 hrs. It is filed as functional. The essentials:
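Broth microdilution adapted from NCCLS. Mid-log bacteria were diluted in MHB to a final (0.5–1) × 10^5 CFU mL−1. Peptides were serially diluted in 0.2% BSA and mixed with an equal volume of cells. After 24 h at 37 °C, MIC was read at A492 as the lowest concentration inhibiting 95% of growth. At least three independent experiments, each with three technical replicates.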

Data set [8] has the same test system. As to the kind of experiment: Bactericidal activity against Salmonella pullorum ATCC 7913 incubated for 24 hrs followed by replating on agar plate and measured after overnight incubation. It is filed as functional. The method, boiled down: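 Mid-log bacteria diluted in MHB to (0.5–1) × 10^5 CFU/mL and mixed 1:1 with peptide serially diluted in 0.2% BSA. After 24 h at 37 °C, 50 μL of each mixture was plated on agar and incubated overnight. MBC taken as the lowest concentration killing >99.9% of cells. At least three independent experiments, each with three technical replicates.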

In data set [9] the test system is Staphylococcus aureus. As to the kind of experiment: Antibacterial activity against Staphylococcus aureus ATCC 29213 assessed as ratio of MIC95 in presence of CaCl2 to in absence of CaCl2. It is filed as functional. The method, boiled down:
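S. aureus ATCC 29213, mid-log, (0.5–1) × 10^5 CFU/mL final in MHB, with or without 2 mM CaCl2 (final). Peptide serially diluted in 0.2% BSA and mixed 1:1 with cells, 24 h at 37 °C. MIC is the lowest concentration inhibiting 95% of growth by A492. Three independent experiments, each with three technical replicates.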

The subject of data set [10] is Escherichia coli. As to the kind of experiment: Induction of outer membrane permeabilization in Escherichia coli ATCC 25922 at 4 uM by NPN-dye based assay relative to control. The method, boiled down: as §2
Data set [11] concerns Lipid bilayer. As to the kind of experiment: Induction of membrane disruption in PG/CL/PE large unilamellar vesicles assessed as calcein-entrapped liposome leakage at 8 uM after 15 mins by spectrofluorophotometric assay relative to control. The essentials: as §1
Data set [12] relates to Staphylococcus aureus. As to the kind of experiment: Induction of morphological changes in Staphylococcus aureus ATCC 29213 assessed as appearance of intracellular empty areas at MBD measured after 1 hr by transmission electron microscopic analysis. Format: functional, organism-based.
The test system of data set [13] is Staphylococcus aureus. Briefly: Antibacterial activity against Staphylococcus aureus ATCC 29213 assessed as ratio of MIC95 in presence of NaCl to in absence of NaCl. It is filed as functional.
Data set [14] concerns Pseudomonas aeruginosa. Briefly: Antibacterial activity against melittin-resistant Pseudomonas aeruginosa ATCC 27853 measured after 24 hrs. It is filed as functional, organism-based.
For data set [15], the system named is Candida albicans. Briefly: Antifungal activity against Candida albicans cgmcc2.2086 infected in C57BL/6 mouse model of keratitis assessed as reduction in clinical score at 1 to 5 mg/ml administered as topical eye drop every 5 mins for first 4 hrs and every 30 mins for next 7 hrs measured post-last dose. It is filed as functional, organism-based.
Data set [16] concerns Escherichia coli. Briefly: Drug uptake in plasma membrane of Escherichia coli ATCC 25922 at MBC measured after 30 mins using FITC-labeled compound by microscopic analysis. It is filed as ADME, organism-based. To be noted: in vivo, 0.5 h. The essentials:
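E. coli ATCC 25922 or S. aureus ATCC 29213 (OD600 0.2) incubated with FITC-labeled peptide at 1×MBC, 37 °C, 30 min. Cells washed, resuspended with PI (10 μg/mL) in PBS, smeared and imaged by superresolution microscopy using 488 and 535 nm filters for FITC and PI. Peptide-free cells served as controls. Three independent scans.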

Data set [17] has as its system Candida albicans. As to the kind of experiment: Antifungal activity against Candida albicans cgmcc2.2086 assessed as ratio of MIC95 in presence of NaCl to in absence of NaCl. It is filed as functional.

For the compound `CC[C@H](C)[C@H](NC(=O)[C@H](CCCCN)NC(=O)[C@H](C)NC(=O)[C@H](C)N)C(=O)N[C@H](C(=O)N[C@@H](CC(C)C)C(=O)N[C@@H](CC(N)=O)C(=O)N1CCC[C@H]1C(=O)N[C@@H](CCCCN)C(=O)N[C@@H](Cc1ccccc1)C(=O)N[C@@H](CCCNC(=N)N)C(=O)N[C@@H](CS)C(=O)N[C@@H](CCCCN)C(=O)N[C@@H](C)C(=O)N[C@@H](C)C(=O)N[C@@H](Cc1ccccc1)C(=O)N[C@@H](CS)C(N)=O)[C@@H](C)CC` (H-AAKIILNPKFRCKAAFC-NH2), the Activity in data set [1] is less than 5%; in data set [2], 35%. In addition, in data set [3], the hemolysis at 1 h, 128 µM worked out at 20%.

Take `CC[C@H](C)[C@H](NC(=O)CN)C(=O)NCC(=O)N[C@@H](C)C(=O)N[C@H](C(=O)N[C@@H](CC(C)C)C(=O)N[C@@H](CCCCN)C(=O)N[C@H](C(=O)N[C@@H](CC(C)C)C(=O)N[C@H](C(=O)N[C@H](C(=O)NCC(=O)N[C@@H](CC(C)C)C(=O)N1CCC[C@H]1C(=O)N[C@@H](C)C(=O)N[C@@H](CC(C)C)C(=O)N[C@H](C(=O)N[C@@H](CO)C(=O)N[C@@H](Cc1c[nH]c2ccccc12)C(=O)N[C@H](C(=O)N[C@@H](CCCCN)C(=O)N[C@@H](CCCNC(=N)N)C(=O)N[C@@H](CCCCN)C(=O)N[C@@H](CCCNC(=N)N)C(=O)N[C@@H](CCC(N)=O)C(=O)N[C@@H](CCC(N)=O)C(N)=O)[C@@H](C)CC)[C@@H](C)CC)[C@@H](C)O)[C@@H](C)O)C(C)C)C(C)C` [MELITTIN]: the Flu intensity in data set [4] is listed as 4000 a.u. Besides, the hemolysis at 1 h, 128 µM in data set [3] lay in the range of 84 to 94%. Besides, the Ratio in data set [5] is given as 128. The outcome in data set [6] was Active.

Take GENTAMICIN: the MIC95 in data set [7] was 1 µM. In data set [8], the MBC>99.9 is 2 µM. Besides, the Ratio in data set [5] amounted to 32.

As to H-AARIILRWRFR-NH2, the Ratio in [9], in data set [13] and in data set [17] was 4 in each case. In addition, the Activity result in [10] is “>=50 - 51%”; in [11] it was greater than 40%; in data set [1] it was 65%; in data set [2], 110%. The outcome in data set [12], in [14] and in data set [15] was Active. The Drug uptake result in [16] is given as “Active”.

As for H-AARRILRWIFR-NH2, the results for the Ratio in data set [13] and in data set [17] were 16 and 4, respectively.

For POLYMYXIN B, the MIC95 in data set [7] is 1 µM. The compound further registered an MBC>99.9 in [8] of 1 µM.
